Experimental data as given in article PMC9071802 (RSC Advances, 2019).

Columns and labels:
[1] = tested on: Human Embryonic Kidney cell lines (HEK-293); assay: Cytotoxicity MTT assay; assay type: cell-based; settings: HEK-293, 25, 50 and 100 μM, 24 h
Procedure, shortened: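 HEK cells were grown in high-glucose DMEM with 10% FBS and 1% pen-strep at 37 °C and 5% CO₂. They were seeded at 10⁴ cells/well and left overnight. Test compound from DMSO stock was diluted in medium to 25, 50 and 100 µM and applied for 24 h, with a DMSO blank and a positive control. MTT in phenol-red-free DMEM was added for 3 h. Formazan was dissolved in DMSO and read at 570 and 650 nm. Viability was expressed as % of untreated control.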

[2] = tested on: P. aeruginosa MH602 lasB reporter strain (PlasB: gfp(ASV)); assay: Quorum sensing inhibition assay, GFP fluorescence of lasB reporter strain; assay type: cell-based, Pseudomonas aeruginosa; settings: ± standard deviation, NA: no activity; for inhibition at 62.5 µM / inhibition at 125 µM / inhibition at 250 µM: Pseudomonas aeruginosa; for inhibition at 62.5 µM: read-out: Percentage inhibition of GFP fluorescence, 62.5 μM; for inhibition at 125 µM: read-out: Percentage inhibition of GFP fluorescence, 125 μM; for inhibition at 250 µM: read-out: Percentage inhibition of GFP fluorescence, 250 μM
Procedure, shortened: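 The reporter is a chromosomal lasB promoter–gfp(ASV) fusion responsive to 3-oxododecanoyl-HSL. Cultures were grown overnight in LB10, then diluted 1:100 in ABT with 0.25% tryptone and 0.13% yeast extract plus ampicillin 100 µg mL⁻¹ and gentamicin 20 µg mL⁻¹. Test compound in DMSO was tested at 62.5, 125 or 250 µM, with 1% DMSO controls. Cultures were incubated at 37 °C and shaken briefly before each read. Fluorescence (ex 485/em 535 nm) and OD600 were read every 30 min for 20 h, in triplicate per experiment.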

[3] = tested on: LasR, P. aeruginosa PAO-JG21; settings: read-out: IC50, LasR activity; cited from earlier work
[4] = tested on: LasR, P. aeruginosa PAO-JP2; settings: read-out: IC50, LasR activity; cited from earlier work

Molecule	inhibition at 62.5 µM [2] [%]	inhibition at 125 µM [2] [%]	inhibition at 250 µM [2] [%]	further results
O=C(Cn1cc(-c2ccc([N+](=O)[O-])cc2)nn1)Nc1nc2ccccc2[nH]1 [6p, N-(1H-Benzo[d]imidazol-2-yl)-2-(4-(4-nitrophenyl)-1H-1,2,3-triazol-1-yl)acetamide]	63.7 ± 7.51	67.1 ± 5.45	68.2 ± 3.87	Cytotoxicity [1]: low cytotoxicity
O=C(CCCc1cn(CC(=O)NC2CCCCC2)nn1)Nc1nc2ccccc2[nH]1 [11b, N-(1H-Benzo[d]imidazol-2-yl)-4-(1-(2-(cyclohexylamino)-2-oxoethyl)-1H-1,2,3-triazol-4-yl)butanamide]	–	–	12.9 ± 20.2	–
O=C(Cn1cc(CCCC(=O)Nc2nc3ccccc3[nH]2)nn1)Nc1ccccn1 [11c, N-(1H-Benzo[d]imidazol-2-yl)-4-(1-(2-oxo-2-(pyridin-2-ylamino)ethyl)-1H-1,2,3-triazol-4-yl)butanamide]	3.69 ± 11.2	15.7 ± 8.81	19.4 ± 8.16	–
O=C(CCCc1cn(-c2ccc([N+](=O)[O-])cc2)nn1)Nc1nc2ccccc2[nH]1 [11d, N-(1H-Benzo[d]imidazol-2-yl)-4-(1-(4-nitrophenyl)-1H-1,2,3-triazol-4-yl)butanamide]	21.2 ± 1.76	21.4 ± 2.62	39.4 ± 4.6	–
Cc1cc2nc(NC(=O)CCCc3cn(CC(=O)NC4CCCC4)nn3)[nH]c2cc1C [12a, 4-(1-(2-(Cyclopentylamino)-2-oxoethyl)-1H-1,2,3-triazol-4-yl)-N-(5,6-dimethyl-1H-benzo[d]imidazol-2-yl)butanamide]	28.5 ± 7.69	34.1 ± 12.6	48.5 ± 5.25	–
Cc1cc2nc(NC(=O)CCCc3cn(CC(=O)NC4CCCCC4)nn3)[nH]c2cc1C [12b, 4-(1-(2-(Cyclohexylamino)-2-oxoethyl)-1H-1,2,3-triazol-4-yl)-N-(5,6-dimethyl-1H-benzo[d]imidazol-2-yl)butanamide]	5.35 ± 10.2	9.74 ± 20.7	30.8 ± 26.4	–
Cc1cc2nc(NC(=O)CCCc3cn(CC(=O)Nc4ccccn4)nn3)[nH]c2cc1C [12c, N-(5,6-Dimethyl-1H-benzo[d]imidazol-2-yl)-4-(1-(2-oxo-2-(pyridin-2-ylamino)ethyl)-1H-1,2,3-triazol-4-yl)butanamide]	–	7.07 ± 11.8	48.3 ± 13.4	–
O=C1C=C(Br)/C(=C/Br)O1 [Furanone 30, reference compound]	–	–	–	Percentage inhibition of GFP fluorescence ([2]; 62.5 μM): 77.33 ± 2.00%; Percentage inhibition of GFP fluorescence ([2]; 125 μM): 83.02 ± 3.15%; Percentage inhibition of GFP fluorescence ([2]; 250 μM): 86.86 ± 1.18%
Cc1cc2nc(N)[nH]c2cc1C [II, 5,6-dimethyl-2-aminobenzimidazole]	–	–	–	IC50 [3]: 1400 nM; IC50 [4]: 2300 nM
N-(1H-Benzo[d]imidazol-2-yl)-2-(4-nonyl-1H-1,2,3-triazol-1-yl)acetamide [6e]	–	–	–	Percentage inhibition of GFP fluorescence ([2]; 62.5 μM): 24.87 ± 6.69%; Percentage inhibition of GFP fluorescence ([2]; 125 μM): 37.20 ± 6.71%; Percentage inhibition of GFP fluorescence ([2]; 250 μM): 41.31 ± 7.90%
